pKi: −log10 of the molar value.
Assays:
[1] = target: T1, Serotonin 3 (5-HT3) receptor (Rattus norvegicus, UniProt P35563+Q9JJ16); test: Inhibition of [3H]GR-65630 binding to 5-hydroxytryptamine 3 receptor; assay type: protein-complex assay
T1 sequence (P35563 whole entry): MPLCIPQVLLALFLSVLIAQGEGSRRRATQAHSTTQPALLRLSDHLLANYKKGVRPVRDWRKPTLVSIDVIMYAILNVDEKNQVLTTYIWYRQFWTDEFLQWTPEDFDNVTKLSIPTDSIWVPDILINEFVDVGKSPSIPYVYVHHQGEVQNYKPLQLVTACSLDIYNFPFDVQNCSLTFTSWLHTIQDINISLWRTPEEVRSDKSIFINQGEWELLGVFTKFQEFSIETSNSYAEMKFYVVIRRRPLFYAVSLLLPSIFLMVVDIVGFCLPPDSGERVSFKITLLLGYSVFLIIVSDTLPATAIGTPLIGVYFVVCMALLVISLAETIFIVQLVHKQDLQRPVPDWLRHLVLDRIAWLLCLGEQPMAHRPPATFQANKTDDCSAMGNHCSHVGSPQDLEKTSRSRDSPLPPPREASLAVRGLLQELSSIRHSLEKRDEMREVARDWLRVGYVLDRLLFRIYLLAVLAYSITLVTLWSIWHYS
T1 sequence (Q9JJ16 whole entry): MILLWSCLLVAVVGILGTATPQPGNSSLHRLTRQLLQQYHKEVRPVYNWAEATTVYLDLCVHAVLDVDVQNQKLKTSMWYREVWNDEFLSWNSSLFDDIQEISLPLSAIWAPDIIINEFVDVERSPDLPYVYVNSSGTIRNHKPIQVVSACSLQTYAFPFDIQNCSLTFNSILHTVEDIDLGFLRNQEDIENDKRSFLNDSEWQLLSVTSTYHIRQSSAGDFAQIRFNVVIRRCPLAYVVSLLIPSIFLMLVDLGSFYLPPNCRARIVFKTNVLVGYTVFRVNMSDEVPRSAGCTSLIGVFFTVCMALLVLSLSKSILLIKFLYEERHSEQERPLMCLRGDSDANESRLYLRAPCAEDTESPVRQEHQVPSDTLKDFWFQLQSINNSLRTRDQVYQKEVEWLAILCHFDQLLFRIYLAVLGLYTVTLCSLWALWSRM

[2] = target: 5-hydroxytryptamine receptor 4 (Rattus norvegicus) (UniProt Q62758); test: Relaxation of carbachol induced contractions of rat tunica muscularis mucosae
Sequence of 5-hydroxytryptamine receptor 4 (Rattus norvegicus) (Q62758 whole entry): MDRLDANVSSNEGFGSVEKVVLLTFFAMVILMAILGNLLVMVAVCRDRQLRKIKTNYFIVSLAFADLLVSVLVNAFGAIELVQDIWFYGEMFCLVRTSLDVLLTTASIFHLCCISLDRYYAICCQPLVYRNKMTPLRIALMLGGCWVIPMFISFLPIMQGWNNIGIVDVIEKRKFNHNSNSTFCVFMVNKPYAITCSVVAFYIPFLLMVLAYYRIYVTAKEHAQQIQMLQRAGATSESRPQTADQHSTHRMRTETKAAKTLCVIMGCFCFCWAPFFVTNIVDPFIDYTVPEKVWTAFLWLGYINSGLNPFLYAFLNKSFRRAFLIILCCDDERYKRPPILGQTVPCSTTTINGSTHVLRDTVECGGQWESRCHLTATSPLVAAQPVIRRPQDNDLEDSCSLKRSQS
Outline: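 Rat esophagus tunica muscularis mucosae strips, equilibrated 30 min, then contracted isometrically with carbachol (3 μM) to a stable tonic plateau within 20 min. Test agent added cumulatively to relax the strip. Buffer held corticosterone acetate (30 μM), fluoxetine (1 μM) and pargyline (10 μM).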

D(1A) dopamine receptor = D(1A) dopamine receptor (Rattus norvegicus, UniProt P18901); test: The ability to inhibit [3H]-SCH- 23390 binding to Dopamine receptor D1 in rat striata
Sequence of D(1A) dopamine receptor (P18901 whole entry): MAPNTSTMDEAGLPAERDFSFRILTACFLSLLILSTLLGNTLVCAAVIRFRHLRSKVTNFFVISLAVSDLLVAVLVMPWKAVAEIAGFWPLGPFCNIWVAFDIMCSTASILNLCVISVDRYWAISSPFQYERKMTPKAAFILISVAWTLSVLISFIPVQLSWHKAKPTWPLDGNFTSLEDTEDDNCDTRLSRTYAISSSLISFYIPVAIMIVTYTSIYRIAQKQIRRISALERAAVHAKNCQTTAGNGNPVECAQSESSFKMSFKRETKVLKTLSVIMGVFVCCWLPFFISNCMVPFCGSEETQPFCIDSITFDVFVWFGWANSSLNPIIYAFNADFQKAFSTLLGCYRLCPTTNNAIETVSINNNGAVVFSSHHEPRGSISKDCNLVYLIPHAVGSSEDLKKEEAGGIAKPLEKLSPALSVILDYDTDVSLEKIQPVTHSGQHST

[3] = %E relative to serotonin is 100%; assay type: functional
[4] = target: T2, Alpha-1A adrenergic receptor (Rattus norvegicus, UniProt P43140); test: The ability to inhibit [3H]prazosin binding to Alpha-1 adrenergic receptor in rat whole brain
T2 sequence (P43140 whole entry): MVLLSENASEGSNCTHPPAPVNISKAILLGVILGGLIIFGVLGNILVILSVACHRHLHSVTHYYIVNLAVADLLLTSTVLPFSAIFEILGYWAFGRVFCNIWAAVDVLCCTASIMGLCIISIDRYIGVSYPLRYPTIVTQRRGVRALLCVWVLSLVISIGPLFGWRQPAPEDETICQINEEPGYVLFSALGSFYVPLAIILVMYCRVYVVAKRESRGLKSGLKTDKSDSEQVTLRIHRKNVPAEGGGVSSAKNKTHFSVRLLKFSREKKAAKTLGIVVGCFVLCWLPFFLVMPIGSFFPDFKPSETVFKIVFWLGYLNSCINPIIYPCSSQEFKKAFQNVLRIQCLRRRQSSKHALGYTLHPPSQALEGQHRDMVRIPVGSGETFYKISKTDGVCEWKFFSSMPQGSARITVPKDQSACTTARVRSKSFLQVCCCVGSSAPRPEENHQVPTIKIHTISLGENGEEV

Adrenergic receptor beta = Adrenergic receptor beta (Rattus norvegicus, UniProt P18090+P10608+P26255); test: The ability to inhibit [3H]dihydroalprenolol prenolol binding to Beta adrenergic receptor in rat whole brain
[5] = target: Serotonin 1 (5-HT1) receptor (Rattus norvegicus, UniProt P28564+P30940+P19327+P28565); test: The ability to inhibit [3H]5-HT binding to 5-hydroxytryptamine 1 receptor in rat cortex
D(2) dopamine receptor = D(2) dopamine receptor (Rattus norvegicus, UniProt P61169); test: The ability to inhibit [3H]domperidone binding to dopamine receptor D2 in rat striata
Sequence of D(2) dopamine receptor (P61169 whole entry): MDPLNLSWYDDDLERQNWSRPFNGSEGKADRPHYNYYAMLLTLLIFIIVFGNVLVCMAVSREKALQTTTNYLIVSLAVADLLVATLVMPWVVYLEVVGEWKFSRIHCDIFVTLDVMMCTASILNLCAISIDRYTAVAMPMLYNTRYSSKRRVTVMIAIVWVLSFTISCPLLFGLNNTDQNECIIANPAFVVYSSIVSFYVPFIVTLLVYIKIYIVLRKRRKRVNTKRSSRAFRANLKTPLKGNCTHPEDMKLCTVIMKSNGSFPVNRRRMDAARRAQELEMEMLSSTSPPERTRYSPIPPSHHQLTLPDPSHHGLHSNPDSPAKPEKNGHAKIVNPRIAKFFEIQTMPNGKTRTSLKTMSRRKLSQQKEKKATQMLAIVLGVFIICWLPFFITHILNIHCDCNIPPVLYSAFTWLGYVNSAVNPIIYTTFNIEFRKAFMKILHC

[6] = target: T3, Adrenergic receptor alpha-2 (Rattus norvegicus, UniProt P22086+P19328+P22909); test: The ability to inhibit [3H]rauwolscine binding to alpha-2 adrenergic receptor in rat cortex
T3 sequence (P22086 whole entry): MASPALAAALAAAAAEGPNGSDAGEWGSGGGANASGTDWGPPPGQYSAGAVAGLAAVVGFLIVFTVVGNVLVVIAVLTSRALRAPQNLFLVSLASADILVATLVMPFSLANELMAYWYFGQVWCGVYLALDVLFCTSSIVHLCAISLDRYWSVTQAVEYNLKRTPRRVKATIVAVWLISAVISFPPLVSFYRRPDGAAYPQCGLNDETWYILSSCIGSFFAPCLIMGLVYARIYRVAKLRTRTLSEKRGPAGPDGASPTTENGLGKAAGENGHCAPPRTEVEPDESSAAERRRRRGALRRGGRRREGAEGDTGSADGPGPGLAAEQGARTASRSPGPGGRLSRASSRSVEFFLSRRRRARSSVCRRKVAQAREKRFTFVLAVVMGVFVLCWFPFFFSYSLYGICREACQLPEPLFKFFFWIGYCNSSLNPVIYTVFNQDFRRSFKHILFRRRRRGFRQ
T3 sequence (P19328 whole entry): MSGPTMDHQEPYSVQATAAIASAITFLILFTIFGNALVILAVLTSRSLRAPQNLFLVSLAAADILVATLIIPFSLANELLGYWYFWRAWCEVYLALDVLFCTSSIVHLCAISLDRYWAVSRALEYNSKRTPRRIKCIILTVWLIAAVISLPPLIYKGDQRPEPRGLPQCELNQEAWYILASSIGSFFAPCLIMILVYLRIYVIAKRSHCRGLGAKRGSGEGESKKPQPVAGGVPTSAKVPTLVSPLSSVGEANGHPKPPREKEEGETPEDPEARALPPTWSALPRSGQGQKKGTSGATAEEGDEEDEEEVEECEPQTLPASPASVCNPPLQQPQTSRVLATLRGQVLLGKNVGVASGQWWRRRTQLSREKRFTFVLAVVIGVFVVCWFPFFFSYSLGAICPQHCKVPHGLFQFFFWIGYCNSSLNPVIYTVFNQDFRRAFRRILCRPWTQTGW
T3 sequence (P22909 whole entry): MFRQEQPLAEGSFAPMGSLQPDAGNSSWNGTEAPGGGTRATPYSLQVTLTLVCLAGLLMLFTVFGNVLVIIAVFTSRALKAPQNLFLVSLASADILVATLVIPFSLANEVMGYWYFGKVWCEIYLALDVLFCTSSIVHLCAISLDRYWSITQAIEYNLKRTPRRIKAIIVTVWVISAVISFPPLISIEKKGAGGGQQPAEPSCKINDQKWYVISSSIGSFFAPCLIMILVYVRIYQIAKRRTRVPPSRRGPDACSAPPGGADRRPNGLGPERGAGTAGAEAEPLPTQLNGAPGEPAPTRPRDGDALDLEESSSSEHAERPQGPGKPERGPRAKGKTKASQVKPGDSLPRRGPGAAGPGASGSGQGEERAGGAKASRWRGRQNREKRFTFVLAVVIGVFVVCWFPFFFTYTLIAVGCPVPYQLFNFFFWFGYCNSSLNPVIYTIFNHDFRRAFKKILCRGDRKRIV

[7] = target: Serotonin 2 (5-HT2) receptor (Rattus norvegicus, UniProt P30994+P08909+P14842); test: The ability to inhibit [3H]ketanserin binding to 5-hydroxytryptamine 2 receptor in rat whole brain
[8] = target: T1, Serotonin 3 (5-HT3) receptor; test: The ability to inhibit [3H]GR-65630 binding to 5-hydroxytryptamine 3 receptor in rat brain cortices; assay type: tissue-based
Outline: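 Membranes from male rat brain cortices incubated with [3H]GR65630 (0.2 nM) as radioligand.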

## COc1cc(N)c(Cl)cc1C(=O)NC1CCN2CCCC12 (stereo in doubt; 1J) [listing 1 of 2 here]
[1]
  pKi: 7.02

## NCCc1c[nH]c2ccc(O)cc12
[2]
  ED50: 16 nM

## COc1cc(N)c(Cl)cc1C(=O)NC1CCN2CCCC12 (stereo in doubt; 1F) [listing 1 of 2 here]
[1]
  pKi: 7.85

## CCOc1cc(N)c(Cl)cc1C(=O)NC1CCN2CCCC12 (stereo in doubt; 1G) [listing 1 of 2 here]
[2]
  ED50: 2270 nM

## COc1cc(N)c(Cl)cc1C(=O)NC1CCN(CCCOc2ccc(F)cc2)CC1OC (centres undefined) [CISAPRIDE]
D(1A) dopamine receptor
  pKi: 5.77
[3]
  E: 105%
[4]
  pKi: 7.52
Adrenergic receptor beta
  Ki: > 10 µM
[2]
  ED50: 54.7 nM
[5]
  Ki: > 10 µM

## COc1cc(N)c(Cl)cc1C(=O)NC1CCN2CCCC12 (stereo in doubt; 1F) [listing 2 of 2 here]
[2]
  ED50: 187 nM

## COc1cc(N)c(Cl)cc1C(=O)NC1CCN2CCCC1C2 (centres undefined) [RENZAPRIDE]
D(1A) dopamine receptor
  pKi: < 5.00
D(2) dopamine receptor
  pKi: < 5.00
[6]
  Ki: > 10 µM
[3]
  E: 98%
[4]
  pKi: < 5.00
Adrenergic receptor beta
  Ki: > 10 µM
[2]
  ED50: 44 nM

## COc1cc(N)c(Cl)cc1C(=O)N[C@H]1CN2CCC1CC2 [(R)ZACOPRIDE]
[1]
  pKi: 8.10
D(1A) dopamine receptor
  pKi: < 5.00
D(2) dopamine receptor
  pKi: < 5.00
[6]
  Ki: > 10 µM
[3]
  E: 96%
[4]
  pKi: < 5.00
Adrenergic receptor beta
  Ki: > 10 µM
[7]
  Ki: 0.415 µM
[2]
  ED50: 505 nM
[5]
  Ki: > 10 µM

## COc1cc(N)c(Cl)cc1C(=O)NC1CCN2CCCC12 (stereo in doubt; 1J) [listing 2 of 2 here]
[2]
  ED50: 3450 nM

## CCOc1cc(N)c(Cl)cc1C(=O)NCC1CCN2CCCC12 (centres undefined)
[1]
  pKi: 7.60
[2]
  ED50: 1380 nM

## COc1cc(N)c(Cl)cc1C(=O)NCC1CCN2CCCC12 (stereo in doubt; 1A) [listing 1 of 2 here]
[1]
  pKi: 6.98

## O=C(NC1CCN2CCCC12)c1ccccc1 (centres undefined)
[1]
  pKi: < 6.70
[2]
  ED50: > 10000 nM

## COc1cc(N)c(Cl)cc1C(=O)NC[C@@H]1CCN2CCC[C@@H]12 (relative stereo)
[1]
  pKi: 6.82
D(1A) dopamine receptor
  pKi: < 5.00
D(2) dopamine receptor
  pKi: < 5.00
[6]
  Ki: > 10 µM
[3]
  E: 93%
[4]
  pKi: < 5.00
Adrenergic receptor beta
  Ki: > 10 µM
[7]
  Ki: > 10 µM
[2]
  ED50: 23 nM
[5]
  Ki: > 10 µM

## COc1cc(N)c(Cl)cc1C(=O)NCC1CCN2CCCC12 (stereo in doubt; 1E) [listing 1 of 2 here]
[1]
  pKi: 6.56

## COc1cc(N)c(Cl)cc1C(=O)NCC1CCN2CCCC12 (stereo in doubt; 1A) [listing 2 of 2 here]
[2]
  ED50: 64 nM

## CCOc1cc(N)c(Cl)cc1C(=O)NC1CCN2CCCC12 (stereo in doubt; 1K) [listing 1 of 2 here]
[1]
  pKi: 7.00

## CC(C)n1c(=O)n(C(=O)CC2CC3CCC(C2)N3C)c2ccccc21 (centres undefined)
D(1A) dopamine receptor
  pKi: < 5.00
D(2) dopamine receptor
  pKi: < 5.00
[6]
  Ki: > 10 µM
[8]
  pKi: < 5.00
[3]
  E: > 111%
[4]
  pKi: < 5.00
Adrenergic receptor beta
  Ki: > 10 µM
[7]
  Ki: > 10 µM
[2]
  ED50: 40.2 nM
[5]
  Ki: > 10 µM

## CCN(CC)CCNC(=O)c1cc(Cl)c(N)cc1OC [METOCLOPRAMIDE]
[1]
  pKi: 6.62
[2]
  ED50: 24100 nM

## CCOc1cc(N)c(Cl)cc1C(=O)NC1CCN2CCCC12 (stereo in doubt; 1K) [listing 2 of 2 here]
[2]
  ED50: > 10000 nM

## COc1cc(N)c(Cl)cc1C(=O)NC[C@H]1CCN2CCC[C@H]12
[1]
  pKi: 7.18
[2]
  ED50: 323 nM

## CCOc1cc(N)c(Cl)cc1C(=O)NC1CCN2CCCC12 (stereo in doubt; 1G) [listing 2 of 2 here]
[1]
  pKi: 8.10

## COc1cc(N)c(Cl)cc1C(=O)NCC1CCN2CCCC12 (stereo in doubt; 1E) [listing 2 of 2 here]
[2]
  ED50: 280 nM
